# Assay: Toxicity liver stage against HepG2, at 10uM
# Format: cell-based
# Set-up: test concentration 10 uM, cell line HepG2-A16-CD81EGFP
# Details: human, HepG2-A16-CD81EGFP cells; read-out: INHIBITION
# In short: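 Uninfected HepG2-A16-CD81EGFP cells, 3 × 10^3 per well, 1536-well, plated on prespotted compound at 10 μM final, parasite-free screening media added to match infected plates; puromycin 10 μM positive, DMSO 0.5% negative; run in parallel with 48 h PbLuc assay at 37 °C, 5% CO2; viability by CellTiter-Glo luminescence, normalized to controls.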
row,Compound,cytotoxicity at 10 µM [%]
1,Cc1c(Cl)cccc1NC(=O)c1nc[nH]n1,-7.93
2,CS(=O)(=O)c1ccc(O[C@H]2COCCN(C(=O)c3ccno3)C2)cc1,0.0962
3,N#Cc1cccc(C(=O)Nc2ccc([C@@H](O)[C@H]3COCC(=O)N3)cc2)c1,-4.25
4,O=C(c1cc(CC2(NC3CCCCC3)COC2)no1)N1CCCCC1,7.65
5,CCCNC(=O)CCC(=O)n1nc(C)c2ccccc21,1.23
6,CC(C)c1sc(Cl)nc1C(=O)N1CCN(c2ccccc2)CC1,-87.6
7,O=c1[nH]c2c(-c3ccccn3)nsc2c(=O)n1CC1CCCO1 (stereo unspecified),9.26
8,COc1ccc(F)cc1S(=O)(=O)N1CCC(OC)CC1,-3.97
9,COc1cc(N2C[C@H]3CN(C(=O)c4cnccn4)C[C@H]3C2)ncn1,-141
10,COc1nn(C)c2c1CCCN(S(=O)(=O)c1cccs1)C2,-112
11,O=C(c1ccoc1)N1CCC2(C1)CN(c1ncc(F)cn1)C2,-0.472
12,Cc1ccc(CN2CC[C@H]3OCC[C@@H](C(=O)NCC4CC4)[C@@H]3C2)o1,0.951
13,CCNC(=O)N1CCC2(C1)c1ccccc1S(=O)(=O)N2CCOC (stereo unspecified),-151
14,CCN1C[C@H]2CCN(C(=O)NC)CC[C@H]2S1(=O)=O,4
15,CC(C)n1[nH]c(=O)c2c1NC(=O)CC2c1ccc(C#N)cc1 (stereo unspecified),3.92
16,CC(C)(C)n1ncc2c1NC(=O)CC2c1ccc(C#N)cc1 (stereo unspecified),-1.26
17,Clc1ccc2nncc(N3CCCCC3)c2c1,-4.34
18,Cc1nn(C)c2c(N3CCC(C)CC3)nc(C3CC3)nc12,7.59
19,Cn1nc(C(=O)N2CCOCC2)cc1C(=O)Nc1ncc(Cl)cc1Cl,12.5
20,CS(=O)(=O)N1CCN(C(=O)c2cncs2)CC(C(N)=O)C1 (stereo unspecified),2.9
21,O=C1N[C@H]2OCCC[C@H]2[C@H](c2ccc(C(=O)O)cc2)N1,-2.51
22,CC(=O)Nc1ccc(CCC2(NC(=O)C3CCCO3)CCCCC2)cn1 (stereo unspecified),1.6
23,Nc1nccnc1CC1CCCN(Cc2cccc3[nH]ccc23)C1 (stereo unspecified),0.994

row,Compound,cytotoxicity at 10 µM [%]
1,O=C(NCCNC1CCCC1)c1cccs1,-0.579
2,Fc1ccccc1-c1nccnc1C1CCCNC1 (stereo unspecified),-25.7
3,COCCN1CCCC(Cc2ccc(N3CCOCC3)nn2)C1 (stereo unspecified),-17.9
4,Cc1ccc(-c2cc(N)c(=O)n(C(C)C(=O)NCC3CCCCC3)n2)s1 (stereo unspecified),-13.9
5,Cc1noc(C)c1-c1cncc(C2CCCN2Cc2cc[nH]n2)n1 (stereo unspecified),13
6,CS(=O)(=O)c1ccc(NC(=O)NCc2ccc(F)cc2)cn1,15.4
7,CCOc1ccc(NC(=O)c2oc(CC)cc2C)cc1CO,2.05
8,Cc1cccc(-c2ccc(C(=O)N3CCN(C(C)C)CC3)c(=O)[nH]2)c1,-3.27
9,COCCS(=O)(=O)N(Cc1ccsc1)c1ccccc1,-4.76
10,CCCS(=O)(=O)NCc1ncc(C)c(OC)c1C,-12.9
11,CN(C)c1ncccc1N(C)C(=O)Cn1cc(-c2ccccc2)nn1,-2.2
12,CC(Oc1ccc(C(=O)NCCNS(C)(=O)=O)cn1)c1ccccc1 (stereo unspecified),7.44
13,O=C(CCc1ccc(C(F)(F)F)cc1)N1CCCS1(=O)=O,4.37
14,CC(C)COc1cncc(N2CCCN(CC(F)(F)F)CC2)n1,4.29
15,O=C(c1ccoc1)N(Cc1ccccn1)C1CC1,-15
16,Cc1nnc2n1CCN(C(=O)c1ccn(-c3cccc(F)c3)n1)C2,-144
17,CCc1nnc2n1CCN(C(=O)c1cn(-c3ccccc3)nn1)C2,-141
18,OCC1CCCN1c1cc(NCCc2nccs2)ncn1 (stereo unspecified),4.58
19,CSCC(C)N(C)C(=O)c1nn(-c2ccc(F)cc2C)cc1O (stereo unspecified),0.618
20,CN1CCC(N(C)C(=O)CSc2ccc(F)c(F)c2)C1=O (stereo unspecified),-5.89
21,Cc1cnn(C2CCCN(C(=O)c3c(C)oc(C)c3C)C2)c1 (stereo unspecified),2.56
22,Cc1n[nH]c(C(=O)N2CCCC(C)CC2)c1Br (stereo unspecified),-1.74
23,Cc1ccc(CNC(=O)NC(C)CCS(C)(=O)=O)cc1F (stereo unspecified),-146

row,Compound,cytotoxicity at 10 µM [%]
1,O=C(c1ccc(Sc2ccccn2)cc1)N1CCCSCC1,11.5
2,Cc1cc(NCc2cccc(C#N)c2)ccc1C(N)=O,10.1
3,COCCc1noc(CNC(C)(CO)C2CCCCC2)n1 (stereo unspecified),7.88
4,CCCn1cc(NC(=O)c2cccc3cccnc23)ccc1=O,-4.73
5,COc1ccc(C)cc1NS(=O)(=O)c1ccc(CCNC(C)=O)s1,0.549
6,CC(C)N(Cc1ccccn1)C(=O)CCOc1cccc(F)c1,4.58
7,Cc1nnc(SCCC(=O)N(C)Cc2c(F)cccc2Cl)[nH]1,1.69
8,NC(=O)C1CCCN1Cc1ccccc1NC(=O)Cc1cccc(F)c1 (stereo unspecified),7.31
9,CCOCc1nnc(NCc2cccnc2)o1,10.9
10,CC(O)CN1CCN(C(=O)c2cnn(-c3ccccc3F)c2)CC1 (stereo unspecified),-6.81
11,CC(C)(C)C(=O)NCCC(=O)NC(C)(C)c1ccc2c(c1)OCCO2,-1.22
12,O=C(NC1CC1)N1C[C@@H]2CCN(C(=O)c3cscn3)[C@@H]2C1,-0.025
13,O=C(c1ncccn1)N1C[C@@H]2CN(Cc3cccnc3)CCO[C@@H]2C1,7.67
14,CC(C)Oc1ccc(CN2CCC(Cc3nnc(CO)n3C)CC2)cc1,1.24
15,O=C(NCCSc1ccccc1)[C@H]1CNC[C@@H](C(=O)N2CCOCC2)C1,-3.03
16,CCOc1ccccc1C(C(=O)O)N(C)Cc1nnc(C)o1 (stereo unspecified),-9.77
17,CCN1CCC(NN2CCN(C)CC2)CC1,0.935
18,O=C1CCC2(CCOC2)CN1CCCOc1cccnc1 (stereo unspecified),-16.1
19,CCCc1ccc(CN2CCC3(CCC(=O)N(CCO)C3)CC2)o1,-6.29
20,CCC(=O)N1CCCC(C(=O)N2CCN(c3cnn(C)c(=O)c3)CC2)C1 (stereo unspecified),3.98
21,Cc1ccc(Cl)c(C(C(=O)O)N(C)Cc2cnn(C)c2)c1 (stereo unspecified),-11
22,O=C(c1cnc2ccccn12)N1CCCC(c2ccn[nH]2)C1 (stereo unspecified),-5.28
23,COCCN1CCC(CN(C)c2ncnc3c2c(C)nn3C)C1 (stereo unspecified),-5.16

row,Compound,cytotoxicity at 10 µM [%]
1,CN(Cc1ccccc1Cl)C(=O)c1cc(CN2CCC(O)CC2)on1,0.0227
2,Cc1ccc2nc(C3CCCN3Cc3nnc(C)s3)[nH]c2c1 (stereo unspecified),-2.82
3,Cc1oc(C(=O)O)cc1S(=O)(=O)Nc1cc(Br)ccc1F,-3.46
4,Cc1noc(NC(=O)c2ccc(C#N)cc2)n1,-5.32
5,CNc1nc(CNC(=O)Nc2cccc(CN(C)C)c2)cs1,-8.04
6,NC(=O)C1CCN(C(=O)c2ccn(-c3cccc(Cl)c3)n2)C1 (stereo unspecified),-0.433
7,Cc1ccc(C(=O)NS(=O)(=O)c2cc(F)ccc2F)c(=O)[nH]1,-1.73
8,O=C(NCCn1ccnc1)N1CCCC1c1ccc2c(c1)OCCO2 (stereo unspecified),-8.16
9,COCc1ccccc1CNC(=O)CN1CCCC1c1noc(C)n1 (stereo unspecified),1.13
10,Cc1nc(CCNCc2c(C)nn(C)c2N2CCOCC2)cs1,-11.5
11,COc1c(C)cnc(CN2CCCC(Cn3nc(C)nc3C)C2)c1C (stereo unspecified),2.37
12,Cc1n[nH]c(C2CN(C(=O)c3cc4c(s3)CCCC4)CCO2)n1 (stereo unspecified),-14.9
13,Cc1cc(C(=O)N2CCN(Cc3ccsc3)CC2)c(C)n1C1CC1,-1.94
14,Cc1ccc(CNC(=O)CN2CCCCC2Cn2cncn2)s1 (stereo unspecified),1.8
15,Cn1cnc2c1CCN(CCCS(=O)(=O)c1ccccc1)C2,-7.54
16,Cc1cnn(CC2CN(CCc3cccs3)CCO2)c1 (stereo unspecified),-14.2
17,Cc1cc(C)n(CC2CN(CC(=O)NCc3ccccn3)CCO2)n1 (stereo unspecified),-5.07
18,Cc1cnn(C2CN(Cc3nc(-c4ccco4)no3)C2)c1,-14.6
19,Cc1n[nH]c(C)c1C1COCCN1C(=O)c1ccccc1 (stereo unspecified),-3.94
20,O=C(COc1ccc(C(F)(F)F)cc1)NS(=O)(=O)c1cccnc1,-7.44
21,Cn1cc(-c2nc(CN3CCN(CCO)CC3)cs2)cn1,-2.66
22,Cc1cnn(CC2CCCCN2CCn2cncn2)c1 (stereo unspecified),6.26
23,Cn1ccc(C(=O)NCc2ccc(N3CCCC3)nc2)cc1=O,0.12

row,Compound,cytotoxicity at 10 µM [%]
1,Fc1cccc(-c2nc(CN3CCOC(Cn4cccn4)C3)co2)c1 (stereo unspecified),-5.6
2,c1ccc(-n2ncc(CN3CCCC3Cn3cccn3)n2)cc1 (stereo unspecified),-2.73
3,COc1ccc(C(=O)N(C)Cc2nnc3ccccn23)c(OC)c1,-3.03
4,CNC(=O)c1ccc(CN2CCC(N(C)Cc3noc(C)n3)C2)cc1 (stereo unspecified),5.56
5,CNCc1ccc(OCc2ccc3c(c2)OCCO3)cc1,1.61
6,Cc1c(C(=O)N2CCOCC2)n(C)c2ccc(Cl)cc12,-0.244
7,CCNC(=O)[C@@H]1CCCN1[C@@H](C(=O)NC)c1ccccc1,7.77
8,Cn1nc(C2CCCN(Cc3cccs3)C2)c2nccnc21 (stereo unspecified),4.2
9,COc1ncnc2c1CCN(Cc1cccs1)CC2,8.55
10,Cc1csc(CN2CC[C@H]3C[C@H](c4nc(C)no4)O[C@@H]3C2)n1,-3.35
11,CCc1ncnc2c1CCN(C(=O)c1ccccn1)CC2,2.43
12,Cc1ccc(NC(=O)c2nc3c(s2)CCCN3C(=O)C2CC2)cn1,10.5
13,O=C([C@H]1CC[C@@H]2[C@@H](CCN2Cc2nccs2)O1)N1CCOCC1,-0.891
14,CN1CCC(c2nnc3ccc(C(=O)NC4CCCC4)cn23)C1 (stereo unspecified),-1.37
15,COCC1CC2(CCN(Cc3ccoc3)CC2)CN1C(C)C (stereo unspecified),0.803
16,CNC(=O)[C@@H](c1ccccc1)N1CCC[C@H]1C(=O)NCc1cccnc1,2.38
17,CC(=O)N1CC(=O)N(c2ccccc2)CC12CCN(Cc1nccs1)C2 (stereo unspecified),-2.23
18,COCCOCC1(CNCc2ccc(OC)cc2)C[C@@H](O)[C@@H](O)C1 (stereo partly specified),-7.46
19,Cc1cc(C(=O)NC2CCC3(CCC(=O)N3CC3CC3)CC2)no1 (stereo unspecified),-0.39

# Reference: ChEMBL document CHEMBL4513216, “Probing the Open Global Health Chemical Diversity Library for Multistage-Active Starting Points for Next-Generation Antimalarials” (ACS Infect Dis, 2020)
